Measured values: ChEMBL document CHEMBL1122757, “Angiotensin II: dependence of hormone affinity on the electronegativity of a single side chain” (1984)
Square brackets hold non-standard residues; d marks the D form. Peptide text beside a SMILES is read from it. Sar = CNCC(=O)O

Legend:
[1] = biological target: T1, Type-1 angiotensin II receptor (Bos taurus) (UniProt P25104); experiment: Displacement of [3H]AT from angiotensin II receptor in bovine adrenocortical membranes; assay type: cell membranes
T1 sequence (whole entry): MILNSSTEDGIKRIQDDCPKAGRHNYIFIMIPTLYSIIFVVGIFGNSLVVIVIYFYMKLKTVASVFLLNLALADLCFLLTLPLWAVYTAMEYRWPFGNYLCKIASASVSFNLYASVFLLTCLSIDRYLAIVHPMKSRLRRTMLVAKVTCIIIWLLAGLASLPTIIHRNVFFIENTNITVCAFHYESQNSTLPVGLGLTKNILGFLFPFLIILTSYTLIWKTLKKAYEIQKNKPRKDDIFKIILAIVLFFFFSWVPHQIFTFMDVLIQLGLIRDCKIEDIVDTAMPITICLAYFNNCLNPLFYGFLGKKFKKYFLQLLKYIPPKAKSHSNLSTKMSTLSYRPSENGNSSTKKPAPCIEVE
How it was run: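 Bovine adrenal glands taken fresh at slaughter, kept in ice-cold saline and dissected; purified adrenal microsomal membranes (~50-100 μg protein) in 100 μL assay buffer with [Sar1,(3',5'-3H2-4'-NH2)Phe4]AT at 5 × 10^-9 M. Competitor 10^-9 to 10^-4 M. Triplicate, 20 °C, 15 min. Filtration on nitrocellulose, scintillation counting. Nonspecific binding with 10^-4 M unlabeled AT. Specific binding as B/BO. At least nine independent experiments; RA given relative to standard.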

Oryctolagus cuniculus [2] = species: Oryctolagus cuniculus; experiment: In vitro biological activity on rabbit aorta strip.; assay type: functional
How it was run: (§1)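 Isolated rabbit aorta strips under 2 g tension, adjusted during a 60–90-min equilibration, with bath fluid changed every 10–15 min. Peptides added to the tissue bath, concentrations stated as final bath concentrations. Contractile responses recorded with force-displacement transducers.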

Rattus norvegicus [3] = experiment: In vivo biological activity on the blood pressure of the anesthetized rat.; assay type: functional
Oryctolagus cuniculus [4] = species: Oryctolagus cuniculus; experiment: In vitro biological activity on rabbit aorta strip; assay type: functional; how it was run: as §1
Rattus norvegicus [5] = experiment: In vivo biological activity on the blood pressure of the anesthetized rat; assay type: functional

Compound | Activity [1] | Activity (Oryctolagus cuniculus [2]) | Activity (Rattus norvegicus [3]) | further results
CNCC(=O)N[C@@H](CCCN=C(N)N)C(=O)N[C@H](C(=O)N[C@@H](Cc1ccc(N=[N+]=[N-])cc1)C(=O)N[C@H](C(=O)N[C@@H](Cc1c[nH]cn1)C(=O)N1CCC[C@@H]1C(=O)N[C@@H](Cc1ccccc1)C(=O)O)C(C)C)C(C)C | 2.6% | – | – | –
CNCC(=O)N[C@@H](CCCN=C(N)N)C(=O)N[C@H](C(=O)N[C@@H](Cc1cc([N+](=O)[O-])c(O)c([N+](=O)[O-])c1)C(=O)N[C@H](C(=O)N[C@@H](Cc1c[nH]cn1)C(=O)N1CCC[C@H]1C(=O)N[C@@H](Cc1ccccc1)C(=O)O)C(C)C)C(C)C | – | 7.8% | 0.5% | –
CNCC(=O)N[C@@H](CCCN=C(N)N)C(=O)N[C@H](C(=O)N[C@@H](Cc1ccc(O)c(N=[N+]=[N-])c1)C(=O)N[C@H](C(=O)N[C@@H](Cc1c[nH]cn1)C(=O)N1CCC[C@H]1C(=O)N[C@@H](Cc1ccccc1)C(=O)O)C(C)C)C(C)C | – | 63% | 63% | –
CNCC(=O)N[C@@H](CCCN=C(N)N)C(=O)N[C@H](C(=O)N[C@@H](Cc1ccc(S(N)(=O)=O)cc1)C(=O)N[C@H](C(=O)N[C@@H](Cc1c[nH]cn1)C(=O)N1CCC[C@H]1C(=O)N[C@@H](Cc1ccccc1)C(=O)O)C(C)C)C(C)C | – | 3.2% | 0.9% | –
CNCC(=O)N[C@@H](CCCN=C(N)N)C(=O)N[C@H](C(=O)N[C@@H](Cc1ccccc1)C(=O)N[C@H](C(=O)N[C@@H](Cc1c[nH]cn1)C(=O)N1CCC[C@H]1C(=O)N[C@@H](Cc1ccccc1)C(=O)O)C(C)C)C(C)C | – | – | – | Activity (Oryctolagus cuniculus [4]): 9.8%; Activity (Rattus norvegicus [5]): 8.1%
CNCC(=O)N[C@@H](CCCN=C(N)N)C(=O)N[C@H](C(=O)N[C@@H](Cc1ccc(O)cc1)C(=O)N[C@H](C(=O)N[C@@H](Cc1c[nH]cn1)C(=O)N1CCC[C@@H]1C(=O)N[C@@H](Cc1ccccc1)C(=O)O)C(C)C)C(C)C (H-[Sar]RVYVH[dP]F-OH) | 100% | – | – | –
CNCC(=O)N[C@@H](CCCN=C(N)N)C(=O)N[C@H](C(=O)N[C@@H](Cc1ccc(O)c([N+](=O)[O-])c1)C(=O)N[C@H](C(=O)N[C@@H](Cc1c[nH]cn1)C(=O)N1CCC[C@H]1C(=O)N[C@@H](Cc1ccccc1)C(=O)O)C(C)C)C(C)C | – | 38% | 16% | –
CNCC(=O)N[C@@H](CCCN=C(N)N)C(=O)N[C@H](C(=O)N[C@@H](Cc1ccc(S)cc1)C(=O)N[C@H](C(=O)N[C@@H](Cc1c[nH]cn1)C(=O)N1CCC[C@H]1C(=O)N[C@@H](Cc1ccccc1)C(=O)O)C(C)C)C(C)C | – | 0.9% | – | –
CNCC(=O)N[C@@H](CCCN=C(N)N)C(=O)N[C@H](C(=O)N[C@@H](Cc1ccc(O)c(N=[N+]=[N-])c1)C(=O)N[C@H](C(=O)N[C@@H](Cc1c[nH]cn1)C(=O)N1CCC[C@@H]1C(=O)N[C@@H](Cc1ccccc1)C(=O)O)C(C)C)C(C)C | 61% | – | – | –
CNCC(=O)N[C@@H](CCCN=C(N)N)C(=O)N[C@H](C(=O)N[C@@H](Cc1ccc(O)c(N)c1)C(=O)N[C@H](C(=O)N[C@@H](Cc1c[nH]cn1)C(=O)N1CCC[C@@H]1C(=O)N[C@@H](Cc1ccccc1)C(=O)O)C(C)C)C(C)C | 132% | – | – | –
CNCC(=O)N[C@@H](CCCN=C(N)N)C(=O)N[C@H](C(=O)N[C@@H](Cc1ccc(N)cc1)C(=O)N[C@H](C(=O)N[C@@H](Cc1c[nH]cn1)C(=O)N1CCC[C@@H]1C(=O)N[C@@H](Cc1ccccc1)C(=O)O)C(C)C)C(C)C | 28% | – | – | –
CNCC(=O)N[C@@H](CCCN=C(N)N)C(=O)N[C@H](C(=O)N[C@@H](Cc1cc(I)c(N)c(I)c1)C(=O)N[C@H](C(=O)N[C@@H](Cc1c[nH]cn1)C(=O)N1CCC[C@@H]1C(=O)N[C@@H](Cc1ccccc1)C(=O)O)C(C)C)C(C)C | 16% | – | – | –
CNCC(=O)N[C@@H](CCCN=C(N)N)C(=O)N[C@H](C(=O)N[C@@H](Cc1ccc([N+](=O)[O-])cc1)C(=O)N[C@H](C(=O)N[C@@H](Cc1c[nH]cn1)C(=O)N1CCC[C@@H]1C(=O)N[C@@H](Cc1ccccc1)C(=O)O)C(C)C)C(C)C | 1.5% | – | – | –
CNCC(=O)N[C@@H](CCCN=C(N)N)C(=O)N[C@H](C(=O)N[C@@H](Cc1ccc(S(N)(=O)=O)cc1)C(=O)N[C@H](C(=O)N[C@@H](Cc1c[nH]cn1)C(=O)N1CCC[C@@H]1C(=O)N[C@@H](Cc1ccccc1)C(=O)O)C(C)C)C(C)C | 3.8% | – | – | –
CNCC(=O)N[C@@H](CCCN=C(N)N)C(=O)N[C@H](C(=O)N[C@@H](Cc1ccc(O)cc1)C(=O)N[C@H](C(=O)N[C@@H](Cc1c[nH]cn1)C(=O)N1CCC[C@H]1C(=O)N[C@@H](Cc1ccccc1)C(=O)O)C(C)C)C(C)C (H-[Sar]RVYVHPF-OH) | – | 100% | 100% | –
CNCC(=O)N[C@@H](CCCN=C(N)N)C(=O)N[C@H](C(=O)N[C@@H](Cc1cc(Cl)c(O)c(Cl)c1)C(=O)N[C@H](C(=O)N[C@@H](Cc1c[nH]cn1)C(=O)N1CCC[C@@H]1C(=O)N[C@@H](Cc1ccccc1)C(=O)O)C(C)C)C(C)C | 28% | – | – | –
CNCC(=O)N[C@@H](CCCN=C(N)N)C(=O)N[C@H](C(=O)N[C@@H](Cc1ccc([N+](=O)[O-])cc1)C(=O)N[C@H](C(=O)N[C@@H](Cc1c[nH]cn1)C(=O)N1CCC[C@H]1C(=O)N[C@@H](Cc1ccccc1)C(=O)O)C(C)C)C(C)C | – | 0% | 0.2% | –
CNCC(=O)N[C@@H](CCCN=C(N)N)C(=O)N[C@H](C(=O)N[C@@H](Cc1ccc(S(=O)(=O)O)cc1)C(=O)N[C@H](C(=O)N[C@@H](Cc1c[nH]cn1)C(=O)N1CCC[C@@H]1C(=O)N[C@@H](Cc1ccccc1)C(=O)O)C(C)C)C(C)C | 0% | – | – | –
CNCC(=O)N[C@@H](CCCN=C(N)N)C(=O)N[C@H](C(=O)N[C@@H](Cc1ccc(O)c([N+](=O)[O-])c1)C(=O)N[C@H](C(=O)N[C@@H](Cc1c[nH]cn1)C(=O)N1CCC[C@@H]1C(=O)N[C@@H](Cc1ccccc1)C(=O)O)C(C)C)C(C)C | 75% | – | – | –
CNCC(=O)N[C@@H](CCCN=C(N)N)C(=O)N[C@H](C(=O)N[C@@H](Cc1ccc(N)cc1)C(=O)N[C@H](C(=O)N[C@@H](Cc1c[nH]cn1)C(=O)N1CCC[C@H]1C(=O)N[C@@H](Cc1ccccc1)C(=O)O)C(C)C)C(C)C | – | 15% | 14% | –
CNCC(=O)N[C@@H](CCCN=C(N)N)C(=O)N[C@H](C(=O)N[C@@H](Cc1ccc(N=[N+]=[N-])cc1)C(=O)N[C@H](C(=O)N[C@@H](Cc1c[nH]cn1)C(=O)N1CCC[C@H]1C(=O)N[C@@H](Cc1ccccc1)C(=O)O)C(C)C)C(C)C | – | 0.3% | – | –
CNCC(=O)N[C@@H](CCCN=C(N)N)C(=O)N[C@H](C(=O)N[C@@H](Cc1ccc(S(=O)(=O)O)cc1)C(=O)N[C@H](C(=O)N[C@@H](Cc1c[nH]cn1)C(=O)N1CCC[C@H]1C(=O)N[C@@H](Cc1ccccc1)C(=O)O)C(C)C)C(C)C | – | 0% | 0% | –
CNCC(=O)N[C@@H](CCCN=C(N)N)C(=O)N[C@H](C(=O)N[C@@H](Cc1cc(I)c(N)c(I)c1)C(=O)N[C@H](C(=O)N[C@@H](Cc1c[nH]cn1)C(=O)N1CCC[C@H]1C(=O)N[C@@H](Cc1ccccc1)C(=O)O)C(C)C)C(C)C | – | 2.7% | 5.3% | –
CNCC(=O)N[C@@H](CCCN=C(N)N)C(=O)N[C@H](C(=O)N[C@@H](Cc1cc([N+](=O)[O-])c(O)c([N+](=O)[O-])c1)C(=O)N[C@H](C(=O)N[C@@H](Cc1c[nH]cn1)C(=O)N1CCC[C@@H]1C(=O)N[C@@H](Cc1ccccc1)C(=O)O)C(C)C)C(C)C | 1.5% | – | – | –
CNCC(=O)N[C@@H](CCCN=C(N)N)C(=O)N[C@H](C(=O)N[C@@H](Cc1cc(Cl)c(O)c(Cl)c1)C(=O)N[C@H](C(=O)N[C@@H](Cc1c[nH]cn1)C(=O)N1CCC[C@H]1C(=O)N[C@@H](Cc1ccccc1)C(=O)O)C(C)C)C(C)C | – | 22% | 19% | –
CNCC(=O)N[C@@H](CCCN=C(N)N)C(=O)N[C@H](C(=O)N[C@@H](Cc1ccc(O)c(N)c1)C(=O)N[C@H](C(=O)N[C@@H](Cc1c[nH]cn1)C(=O)N1CCC[C@H]1C(=O)N[C@@H](Cc1ccccc1)C(=O)O)C(C)C)C(C)C | – | 120% | 184% | –
CNCC(=O)N[C@@H](CCCN=C(N)N)C(=O)N[C@H](C(=O)N[C@@H](Cc1ccc(O)c(Cl)c1)C(=O)N[C@H](C(=O)N[C@@H](Cc1c[nH]cn1)C(=O)N1CCC[C@H]1C(=O)N[C@@H](Cc1ccccc1)C(=O)O)C(C)C)C(C)C | – | 103% | 82% | –
CNCC(=O)N[C@@H](CCCN=C(N)N)C(=O)N[C@H](C(=O)N[C@@H](Cc1ccccc1)C(=O)N[C@H](C(=O)N[C@@H](Cc1c[nH]cn1)C(=O)N1CCC[C@@H]1C(=O)N[C@@H](Cc1ccccc1)C(=O)O)C(C)C)C(C)C | 18% | – | – | –
CNCC(=O)N[C@@H](CCCN=C(N)N)C(=O)N[C@H](C(=O)N[C@@H](Cc1ccc(S)cc1)C(=O)N[C@H](C(=O)N[C@@H](Cc1c[nH]cn1)C(=O)N1CCC[C@@H]1C(=O)N[C@@H](Cc1ccccc1)C(=O)O)C(C)C)C(C)C | 0.5% | – | – | –
CNCC(=O)N[C@@H](CCCN=C(N)N)C(=O)N[C@H](C(=O)N[C@@H](Cc1ccc(O)c(Cl)c1)C(=O)N[C@H](C(=O)N[C@@H](Cc1c[nH]cn1)C(=O)N1CCC[C@@H]1C(=O)N[C@@H](Cc1ccccc1)C(=O)O)C(C)C)C(C)C | 87% | – | – | –
